# From ChEMBL document CHEMBL4138134, “Antiplasmodial Chromanes and Chromenes from the Monotypic Plant Species Koeberlinia spinosa” (J Nat Prod, 2018)
# How the values were obtained:
# A2780 = experiment: Cytotoxicity against human A2780 cells after 2 days by Alamar blue assay; assay type: cell-based; conditions: A2780, 48 h
# Plasmodium falciparum = experiment: Antimalarial activity against chloroquine/mefloquine-resistant Plasmodium falciparum Dd2 measured after 72 hrs by SYBR green1 dye based fluorescence assay; assay type: functional, organism-based
# In short: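 Whole-parasite growth inhibition, 72 h treatment, SYBR Green I fluorescence read-out, IC50 derived. Both fractions and isolated compounds were tested on the chloroquine/mefloquine-resistant Dd2 strain. Artemisinin served as positive control.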
# [1] = Plasmodium falciparum, Dd2, 72 h
Compound,IC50 (A2780) [µM],IC50 (Plasmodium falciparum; [1]) [µM],IC50 (Plasmodium falciparum) [µM]
C/C(=C/C(=O)C[C@]1(C)CCc2cc(O)cc(C)c2O1)CC/C=C(\C)CO,> 10,,
C[C@@H]1CC[C@H]2[C@@H](C)C(=O)O[C@@H]3O[C@@]4(C)CC[C@@H]1[C@]32OO4 [ARTEMISININ],,0.009,
"CC1=CCCC(C)(CC(=O)C[C@]2(C)CCc3cc(O)cc(C)c3O2)OC1 (single isomer, unassigned; diastereomer 1)",> 10,,109
C/C(=C/CC/C(C)=C/C(=O)C[C@]1(C)CCc2cc(O)cc(C)c2O1)CO,> 10,24,
C/C(=C\CC/C(C)=C/C(=O)C[C@]1(C)CCc2cc(O)cc(C)c2O1)CO,> 10,> 112,
"CC1=CCCC(C)(CC(=O)C[C@]2(C)CCc3cc(O)cc(C)c3O2)OC1 (single isomer, unassigned; diastereomer 2)",,,23
C/C(=C\CC/C(C)=C/C(=O)C[C@]1(C)C=Cc2cc(O)cc(C)c2O1)CO,> 10,> 112,
C/C(=C/CC/C(C)=C\C(=O)C[C@]1(C)CCc2cc(O)cc(C)c2O1)CO,> 10,,
COc1cc(C)c2c(c1)CC[C@@](C)(CC(=O)/C=C(\C)CC/C=C(\C)CO)O2,> 10,24,
C/C(=C\CC/C(C)=C/CC[C@]1(C)C=Cc2cc(O)cc(C)c2O1)CO,> 10,,
